{"data": "Measurements from different studies", "target": "Vascular endothelial growth factor receptor 2 (KDR, Homo sapiens, UniProt P35968)", "note": "Each line is one published result; the experiments were not run side by side."}
{"Structure (SMILES)": "CN(CCCC(F)(F)F)c1nccc(-c2cnn3ncccc23)n1", "read-out": "binding", "tested at": "1 µM", "remaining binding [%]": 100}
{"Structure (SMILES)": "Nc1ncc2c(n1)-c1c([nH]c3ccc(C#CC4CC4)cc13)CCCC2", "read-out": "binding", "technique": "competition with immobilised ligand", "tested at": "1 µM", "remaining binding [%]": 90}
{"Structure (SMILES)": "C[C@@H]1CN(c2ccc3ncc(-c4ccc5[nH]nc(C6CC6)c5c4)n3n2)C[C@H](C)O1", "read-out": "binding", "technique": "competition with immobilised ligand", "tested at": "0.5 µM", "remaining binding [%]": 100}
{"Structure (SMILES)": "c1cnn2ncc(-c3ccnc(N4CCC45COC5)n3)c2c1", "read-out": "binding", "tested at": "1 µM", "remaining binding [%]": 67}
{"Structure (SMILES)": "CCN1CCN(Cc2ccc(C(=O)Nc3ccc(C)c(Oc4ccc5c(c4)CC(=O)N5)c3)cc2C(F)(F)F)CC1", "read-out": "binding", "technique": "competition with immobilised ligand", "tested at": "1 µM", "remaining binding [%]": 100}
{"Structure (SMILES)": "O=C(NCCCC1CCCCC1)c1ccc(CNC(=O)c2cnn(-c3ccccc3)c2C(F)(F)F)cc1", "read-out": "cell-free assay", "technique": "competition with immobilised ligand", "tested at": "0.1 µM", "remaining binding [%]": 97}
{"Structure (SMILES)": "O=C(NCCCN1CCOCC1)c1ccc(Nc2nccc(-c3cc4ccccc4s3)n2)cc1", "read-out": "binding", "technique": "competition with immobilised ligand", "tested at": "1 µM", "remaining binding [%]": 72}
{"Structure (SMILES)": "C=CC(=O)N1CCC(C(=O)NCC(=O)N2CCN(c3nc(-c4cnc(N)nc4C(F)F)nc(N4CCOCC4)n3)CC2)CC1", "read-out": "binding", "technique": "competition with immobilised ligand", "tested at": "1 µM", "remaining binding [%]": 81}
{"Structure (SMILES)": "CNC(=O)[C@@H]1CC[C@@H](n2c(-c3ccc4cnccc4c3)nc3ccc(C(=O)NCc4cccc(C(N)=O)c4)cc32)C1", "read-out": "binding", "technique": "competition with immobilised ligand", "tested at": "1 µM", "remaining binding [%]": 69}
{"Structure (SMILES)": "CCCOc1ccc([C@@H]2[C@@H](C(=O)O)[C@H](c3ccc4c(c3)OCO4)CN2CC(=O)Nc2c(CC)cccc2CC)cc1", "read-out": "cell-free assay", "technique": "competition with immobilised ligand", "tested at": "1 µM", "remaining binding [%]": 72}
{"Structure (SMILES)": "O=C(Nc1c[nH]nc1C(=O)NC1CCNCC1)c1cc(F)cc(F)c1", "read-out": "binding", "technique": "competition with immobilised ligand", "tested at": "1 µM", "remaining binding [%]": 93}
{"Structure (SMILES)": "C[C@@H]1CCN(c2nccc(-c3cnn4ncccc34)n2)C1", "read-out": "binding", "tested at": "1 µM", "remaining binding [%]": 87}
{"Structure (SMILES)": "Cc1cc(-n2nc(Cc3cc(F)cc(C(F)(F)F)c3)nc2C)ccc1C(N)=O", "read-out": "cell-free assay", "technique": "competition with immobilised ligand", "tested at": "1 µM", "remaining binding [%]": 100}
{"Structure (SMILES)": "N[C@@H]1CCN(c2nccc(-c3cnn4ncccc34)n2)C1", "read-out": "binding", "tested at": "1 µM", "remaining binding [%]": 100}
{"Structure (SMILES)": "COc1cnc(Nc2cccc(S(N)(=O)=O)c2)nc1N1CCN(c2ccccc2)CC1", "read-out": "binding", "technique": "competition with immobilised ligand", "tested at": "1 µM", "remaining binding [%]": 83}
{"Structure (SMILES)": "O=C(O)[C@H]1[C@H](Cn2nnc3ccccc3c2=O)CC[C@@H]1C(=O)c1ccc(OCCC2CCOCC2)cc1", "read-out": "cell-free assay", "technique": "competition with immobilised ligand", "tested at": "1 µM", "remaining binding [%]": 88}
{"Structure (SMILES)": "C[C@@H](c1ccc(-n2cnc3c(N)ncnc32)cc1)N1CCc2nn(C)c(Cc3ccccc3)c2C1=O", "read-out": "binding", "technique": "competition with immobilised ligand", "tested at": "0.1 µM", "remaining binding [%]": 69}
{"Structure (SMILES)": "CC(C)CC(=O)N1CCc2nc(-c3ccc(Br)cc3)nc(N(C)Cc3ccccc3)c2C1", "read-out": "cell-free assay", "technique": "competition with immobilised ligand", "tested at": "0.1 µM", "remaining binding [%]": 100}
{"Structure (SMILES)": "O=C(c1ccc(Nc2ncc(Cl)c(-c3ccc(Cl)s3)n2)cc1)N1CCC(N2CCCC2)CC1", "read-out": "binding", "technique": "competition with immobilised ligand", "tested at": "1 µM", "remaining binding [%]": 2.2}
{"Structure (SMILES)": "COc1ccc2c(O[C@@H]3C[C@H]4C(=O)N[C@]5(C(=O)O)CC5/C=C\\CCCCC[C@H](NC(=O)OC5CCCC5)C(=O)N4C3)cc(-c3csc(NC(=O)C(C)C)n3)nc2c1C (stereo partly shown)", "read-out": "cell-free assay", "technique": "competition with immobilised ligand", "tested at": "1 µM", "remaining binding [%]": 83}
{"Structure (SMILES)": "CN(C)c1ncc(F)c(-c2cnn3ncccc23)n1", "read-out": "binding", "tested at": "1 µM", "remaining binding [%]": 75}
{"Structure (SMILES)": "O=C(NCc1ncc(C(F)(F)F)cc1Cl)c1ccc2c(c1)C1(CCS(=O)(=O)CC1)[C@H](C1CC1)N2S(=O)(=O)c1ccc(F)cc1", "read-out": "cell-free assay", "technique": "competition with immobilised ligand", "tested at": "1 µM", "remaining binding [%]": 83}
{"Structure (SMILES)": "O=C(c1ccc(Nc2ncc(Cl)c(-c3cc4ccccc4s3)n2)cc1)N1CCC(N2CCCC2)CC1", "read-out": "binding", "technique": "competition with immobilised ligand", "tested at": "1 µM", "remaining binding [%]": 12}
{"Structure (SMILES)": "CN(c1nccc(-c2cnn3ncccc23)n1)C1CC1", "read-out": "binding", "tested at": "1 µM", "remaining binding [%]": 100}
{"Structure (SMILES)": "CC(=O)C1=C(C)N(c2cccc(C(F)(F)F)c2)C(=O)N[C@@H]1c1ccc(C#N)nc1", "read-out": "cell-free assay", "technique": "competition with immobilised ligand", "tested at": "1 µM", "remaining binding [%]": 84}
